Calls of active or inactive are those of the source. The calls are words filed in the database; no cut-off is given here.
Key:
[1] = Metabolic stability in human plasma assessed as parent compound remaining at 10 uM measured after 30 mins; assay type: ADME, cell-free; details: read-out: Stability
In short: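 Citrated human plasma spiked to final 10 μM, incubated at 37 °C for 0, 30 and 120 min; quenched with acetonitrile containing internal standard, vortexed, centrifuged at 4 °C; parent remaining quantified by LC-MS/MS in MRM mode on C18 column, formic acid water/acetonitrile gradient.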

A549 [2] = assay: Induction of apoptosis in human A549 cells assessed as increase in cleaved PARP activity measured up to 48 hrs in presence of gemcitabine by flow cytometry analysis; assay type: functional, cell-based
In short: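 A549 cells given compound, gemcitabine, or both. Apoptosis assessed by PI staining, annexin V flow cytometry, cleaved PARP immunoblot, and caspase-3 activity. For caspase-3: drugs at 10 μM for 48 h, then 1 μM NucView 488 substrate for 30 min, with 1 μM Hoechst 33342, read by plate fluorescence.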

[3] = test system: Lewis lung carcinoma cell line; assay: Antitumor activity against mouse Lewis lung carcinoma cell line allografted in male C57BL/6 mouse model assessed as increase in caspase 3 expression at 10 mg/kg, po measured every other day for 3 weeks by IHC analysis; assay type: functional, organism-based
In short: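 Syngeneic model: 6-week-old male C57BL/6 mice given 3 × 10^5 LLC cells in 50 μL PBS subcutaneously in the flank. At day 7, mice were randomized to vehicle PO daily or 10 mg/kg PO every other day for 3 weeks. Caliper volume was taken every 2 days as ([…])/2, with tumor weight at end. Spleen size and weight were recorded. Ki67 and cleaved caspase-3 were scored by IHC (DAB, hematoxylin).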

Mus musculus [4] = assay: In vivo inhibition of KRAS activation in male C57BL/6 mouse allografted with mouse Lewis lung carcinoma cell line assessed as decrease in RAS level at 10 mg/kg, po; assay type: functional, organism-based
[5] = Metabolic stability in human liver microsomes assessed as parent compound remaining at 1 uM preincubated for 5 mins followed by NADPH regenerating system addition and measured after 30 mins by LC-MS/MS analysis; assay type: ADME, Microsome; details: time 35 min, read-out: Stability
In short: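 Human liver microsomes 0.5 mg/mL in 0.1 M phosphate buffer pH 7.4, compound 1 μM, preincubated 5 min at 37 °C; NADPH regenerating system added, 30 min at 37 °C; quenched with acetonitrile containing chlorpropamide internal standard, centrifuged; parent remaining by LC-MS/MS, MRM mode, C18 column with formic acid/acetonitrile gradient.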

Mus musculus [6] = assay: In vivo inhibition of KRAS activation in male C57BL/6 mouse allografted with mouse Lewis lung carcinoma cell line assessed as decrease in IKBalpha phosphorylation at 10 mg/kg, po; assay type: functional, organism-based
[7] = molecular target: T1, Phospholipase D1 (Mus musculus) (UniProt Q9Z280); assay: In vivo inhibition of PLD1 in male C57BL/6 mouse allografted with mouse Lewis lung carcinoma cell line assessed as increase in CD8+T cell population at 10 mg/kg, po by immunofluorescence analysis; assay type: functional, organism-based
T1 sequence (whole entry): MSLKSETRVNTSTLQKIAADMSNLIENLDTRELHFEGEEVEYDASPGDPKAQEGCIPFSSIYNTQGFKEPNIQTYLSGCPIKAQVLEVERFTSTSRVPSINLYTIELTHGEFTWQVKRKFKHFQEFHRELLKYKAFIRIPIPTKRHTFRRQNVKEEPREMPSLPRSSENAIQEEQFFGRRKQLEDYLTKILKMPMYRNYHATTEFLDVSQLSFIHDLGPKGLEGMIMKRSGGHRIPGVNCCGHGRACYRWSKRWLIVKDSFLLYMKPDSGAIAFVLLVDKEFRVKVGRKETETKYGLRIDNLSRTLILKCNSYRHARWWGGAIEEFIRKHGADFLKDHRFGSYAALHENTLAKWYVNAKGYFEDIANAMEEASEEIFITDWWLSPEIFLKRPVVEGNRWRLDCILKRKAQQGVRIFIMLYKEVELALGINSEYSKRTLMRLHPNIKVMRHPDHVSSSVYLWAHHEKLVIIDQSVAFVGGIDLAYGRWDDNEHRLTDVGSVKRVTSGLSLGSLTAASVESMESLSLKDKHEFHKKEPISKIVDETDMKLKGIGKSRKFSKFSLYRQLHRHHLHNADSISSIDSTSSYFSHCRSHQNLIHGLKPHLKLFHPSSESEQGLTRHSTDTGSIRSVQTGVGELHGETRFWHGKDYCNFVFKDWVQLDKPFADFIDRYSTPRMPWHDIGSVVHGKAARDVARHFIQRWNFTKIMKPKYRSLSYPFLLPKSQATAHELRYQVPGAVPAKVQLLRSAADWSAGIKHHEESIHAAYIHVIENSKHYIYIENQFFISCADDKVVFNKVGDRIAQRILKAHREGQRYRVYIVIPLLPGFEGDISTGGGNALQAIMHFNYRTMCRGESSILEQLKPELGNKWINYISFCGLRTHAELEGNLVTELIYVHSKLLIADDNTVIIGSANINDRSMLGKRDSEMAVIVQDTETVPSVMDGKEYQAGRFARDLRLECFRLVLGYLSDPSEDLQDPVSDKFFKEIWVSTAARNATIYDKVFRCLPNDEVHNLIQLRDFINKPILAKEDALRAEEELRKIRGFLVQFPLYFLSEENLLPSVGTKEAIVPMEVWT
In short: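 Same LLC syngeneic C57BL/6 model, 10 mg/kg PO every other day for 3 weeks. Tumor tissues were stained by immunofluorescence for CD80+ and CD163+ cells, CD8+ T cells, and CD4+/IL-17+ and Treg populations. Nuclei were counterstained with 1 μM Hoechst 33342 and imaged by confocal microscopy.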

A549 [8] = assay: Inhibition of cell migration in human A549 cells measured after 24 hrs by crystal violet staining based light microscopic analysis; assay type: functional
A549 [9] = assay: Enhancement of macrophage induced phagocytosis in CFSE labelled human A549 cells assessed as increase on CD11b+CFSE macrophage […] at 5 to 20 uM incubated for 48 hrs by flow cytometric analysis; assay type: functional, cell-based; details: dose 5-20 µM
In short: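 A549 cells treated 48 h in RPMI/10% FBS, then labeled with 1 μM CFSE. Co-cultured 1:1 (5 × 10^5 each) with PMA-differentiated THP-1 macrophages in serum-free RPMI for 2 h. After Fc block, stained with PerCP-Cy5.5 anti-CD11b for 20 min at 4 °C. CD11b+CFSE+ fraction measured by flow cytometry.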

remaining at 0.5 h, 10 µM [1]: 97.4%
remaining at 0.5 h, 1 µM [5]: 57.3%
Compound: O=C(CCc1c[nH]c2ccccc12)Nc1cc(C(F)(F)F)cc(C(F)(F)F)c1
Activity (A549 [2]): Active
Activity [3]: Active
inhibition (Mus musculus [4]): Active
inhibition (Mus musculus [6]): Active
inhibition [7]: Active
inhibition (A549 [8]): Active
Activity (A549 [9]): Active

— ChEMBL document CHEMBL6134796, “Development and Evaluation of Indole-Based Phospholipase D Inhibitors for Lung Cancer Immunotherapy” (J Med Chem, 2025)
